In ChEMBL document CHEMBL1141604, “Benzenesulfonamide indole inhibitors of cytosolic phospholipase A2alpha: optimization of in vitro potency and rat pharmacokinetics for oral efficacy” (Bioorg Med Chem, 2008):

Tests used:
[1] = test system: Ovis aries; test: Effect on Ascaris suum-induced early phase-bronchoconstriction in naturally sensitized sheep model assessed as increase in specific lung resistance at 3 mg/kg, po bid for 2 days; type: functional
Method in brief: (§1)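 Naturally sensitized sheep challenged via the airways with Ascaris suum antigen. Pulmonary resistance recorded breath by breath using the esophageal balloon technique. Oral doses given in Phosal stock diluted with water, 0.25 mL/kg. Dosing BID before challenge and on challenge day, 2 h before and 8 h after. Early and late responses expressed as mean maximum % increase in specific lung resistance, compared with each sheep's historical control.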

[2] = Oral bioavailability in Beagle dog at 5 mg/kg administered through MC/TW formulation; type: ADME, organism-based, Canis lupus familiaris; conditions: in vivo
Method in brief: (§2)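 Fasted male Beagle dogs (n = 3) dosed orally in MC/TW or Phosal formulation, volume 4 or 6 mL/kg. Saphenous plasma collected over 24 h and measured by LC/MS/MS. F calculated as the dose-normalized oral/iv AUC ratio against 2 mg/kg iv.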

[3] = test system: Rattus norvegicus; test: Antiinflammatory activity against carrageenan-induced paw edema in Sprague-Dawley rat administered through MC/TW formulation; type: functional
Method in brief: (§3)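 Male Sprague-Dawley rats, 190–250 g, n = 10 per group, housed 1 week beforehand. Left hind paw volume measured by plethysmometer before oral dosing in Phosal or MC/TW (0.5% methylcellulose, 2% Tween 80) vehicle. Two hours after dosing, 60 µL of 1% carrageenan in saline injected subplantar. Paw volume remeasured 3 h later; percent inhibition of swelling calculated versus vehicle.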

[4] = test system: Ovis aries; test: Effect on Ascaris suum-induced late phase-bronchoconstriction in naturally sensitized sheep model assessed as increase in specific lung resistance at 10 mg/kg, iv bid for 1 day; type: functional
[5] = Inhibition of cPLA2-alpha in Sprague-Dawley rat whole blood assay in presence of A23187; type: tissue-based
Method in brief: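 Heparinized blood from male Sprague-Dawley rats, taken by cardiac puncture. Preincubated 15 min at 37 °C with compound in DMSO, then stimulated 10 min at 37 °C with 5 µM A23187 (final). Stopped with 20 mM EDTA; plasma precipitated with cold methanol at −80 °C. TXB2 measured by immunoassay; IC50 values averaged from at least two independent runs.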

[6] = test system: Blood; test: Inhibition of PGF2-alpha production in human whole blood assay; type: functional, tissue-based
Method in brief: (§4)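 Heparinized blood from healthy male volunteers (3 donors). Aliquots preincubated 15 min at 37 °C with compound in DMSO, then stimulated 15 min with 30 µM A23187 (final). Reaction stopped with 20 mM EDTA; plasma proteins precipitated with cold methanol. TXB2, LTB4, PGE2 and PGF2α measured by immunoassay kit; IC50 derived.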

[7] = Clearance in Sprague-Dawley rat at 2 mg/kg, iv; type: ADME, organism-based; set-up: dose 2 mg/kg, route intravenous; conditions: in vivo
Method in brief: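 Male Sprague-Dawley rats, 200–300 g, n = 3, given a single 2 mg/kg tail-vein bolus in 50% PEG-400/50% DMSO. Blood drawn via jugular cannula over 24 h and plasma acidified with HCl. Plasma levels measured by LC/MS/MS after acetonitrile precipitation with internal standard; quantitation limit 5 ng/mL. Clearance from non-compartmental analysis.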

[8] = test system: Rattus norvegicus; test: Antiinflammatory activity against carrageenan-induced paw edema in Sprague-Dawley rat decrease in paw volume at 25 mg/kg, po administered through MC/TW formulation; type: functional; set-up: scale not given: the % may be the effect or the level left; method in brief: as §3
[9] = test system: Blood; test: Inhibition of TXB2 production in human whole blood assay; type: functional, tissue-based; method in brief: as §4
[10] = Selectivity for human cPLA2-alpha over COX2
[11] = test system: Rattus norvegicus; test: Antiinflammatory activity against carrageenan-induced paw edema in Sprague-Dawley rat decrease in paw volume at 10 mg/kg, po administered through MC/TW formulation; type: functional; set-up: scale not given: the % may be the effect or the level left; method in brief: as §3
[12] = Oral bioavailability in Sprague-Dawley rat at 25 mg/kg administered through MC/TW formulation; type: ADME, organism-based; conditions: in vivo
Method in brief: (§5)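 Overnight-fasted male Sprague-Dawley rats (n = 3) gavaged in MC/TW or Phosal vehicle; compound at 37.5 mg/mL, diluted with water, dosed at 4 mL/kg. Jugular blood taken over 24 h; plasma analysed by LC/MS/MS. F calculated as the dose-normalized oral/iv AUC ratio, iv reference 2 mg/kg.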

[13] = test system: Blood; test: Inhibition of PGE2 production in human whole blood assay; type: functional, tissue-based; method in brief: as §4
[14] = biological target: T1, Prostaglandin G/H synthase 2 (Homo sapiens) (UniProt P35354); test: Inhibition of COX2 at 100 uM
T1 sequence (whole entry): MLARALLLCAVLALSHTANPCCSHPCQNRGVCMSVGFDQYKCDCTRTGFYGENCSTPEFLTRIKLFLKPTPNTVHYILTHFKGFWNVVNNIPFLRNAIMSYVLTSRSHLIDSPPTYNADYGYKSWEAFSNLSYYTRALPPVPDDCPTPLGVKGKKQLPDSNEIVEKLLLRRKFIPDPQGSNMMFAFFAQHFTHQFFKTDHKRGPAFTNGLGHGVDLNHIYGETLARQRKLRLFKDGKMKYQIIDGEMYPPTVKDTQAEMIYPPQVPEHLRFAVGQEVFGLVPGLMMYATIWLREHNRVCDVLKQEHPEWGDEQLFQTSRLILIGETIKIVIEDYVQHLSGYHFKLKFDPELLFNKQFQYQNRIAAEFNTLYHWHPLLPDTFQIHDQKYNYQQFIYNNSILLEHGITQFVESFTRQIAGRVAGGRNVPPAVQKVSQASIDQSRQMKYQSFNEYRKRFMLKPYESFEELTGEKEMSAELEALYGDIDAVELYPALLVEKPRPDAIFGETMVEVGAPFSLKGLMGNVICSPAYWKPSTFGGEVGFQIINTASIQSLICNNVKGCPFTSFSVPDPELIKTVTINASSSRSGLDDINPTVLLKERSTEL

[15] = Inhibition of human cPLA2-alpha assessed as cleavage of 7-hydroxycoumarinyl-gamma-linolenate
Method in brief: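 Substrate 90 µM GLU with 120 µM DTPC. Compounds in DMSO tested in duplicate. Fluorescence (ex 355/em 460 nm) read every 4 min for 84 min; inhibition from slope. IC50 averaged from at least two independent runs.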

[16] = test system: Rattus norvegicus; test: Antiinflammatory activity against carrageenan-induced paw edema in Sprague-Dawley rat assessed as decrease in paw volume at 25 mg/kg, po administered through Phosal formulation; type: functional; set-up: scale not given: the % may be the effect or the level left; method in brief: as §3
[17] = test system: Blood; test: Inhibition of LTB4 production in human whole blood assay; type: functional, tissue-based; method in brief: as §4
[18] = Selectivity for human cPLA2-alpha over COX1
[19] = test system: Ovis aries; test: Effect on Ascaris suum-induced late phase-bronchoconstriction in naturally sensitized sheep model assessed as increase in specific lung resistance at 1 mg/kg, po bid for 5 days; type: functional; method in brief: as §1
[20] = Binding affinity at human cPLA2-alpha by isothermal calorimetry
Method in brief: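 ITC at 30 °C. Purified human cPLA2α dialyzed into 50 mM Hepes pH 7.4, 0.3 mM EDTA, 1 mM CaCl2, 300 mM KCl. Cell held 2.5 µM protein with 1% DMSO and 940 µM Triton X-100. Syringe held 78.5 µM compound in matching buffer; twenty 10 µL injections. Buffer-only titration subtracted as background; single-site fit gave Kd and stoichiometry.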

[21] = Clearance in Beagle dog at 2 mg/kg, iv; type: ADME, organism-based, Canis lupus familiaris; set-up: dose 2 mg/kg, route intravenous; conditions: in vivo
Method in brief: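 Male Beagle dogs, 8.5–13.0 kg, n = 3, fasted overnight, given 2 mg/kg iv in 20% DMSO/80% PEG-200. Saphenous blood sampled over 24 h and plasma acidified to about pH 4. Analysed by LC/MS/MS with internal standard. Clearance by non-compartmental methods.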

[22] = Oral bioavailability in Sprague-Dawley rat at 25 mg/kg administered through Phosal formulation; type: ADME, organism-based; conditions: in vivo; method in brief: as §5
[23] = Oral bioavailability in Beagle dog at 5 mg/kg administered through Phosal formulation; type: ADME, organism-based, Canis lupus familiaris; conditions: in vivo; method in brief: as §2
[24] = test system: Ovis aries; test: Effect on Ascaris suum-induced early phase-bronchoconstriction in naturally sensitized sheep model assessed as increase in specific lung resistance at 1 mg/kg, po bid for 5 days; type: functional; method in brief: as §1
[25] = test system: Ovis aries; test: Effect on Ascaris suum-induced late phase-bronchoconstriction in naturally sensitized sheep model assessed as increase in specific lung resistance at 3 mg/kg, po bid for 2 days; type: functional; method in brief: as §1
[26] = test system: Ovis aries; test: Effect on Ascaris suum-induced early phase-bronchoconstriction in naturally sensitized sheep model assessed as increase in specific lung resistance at 10 mg/kg, iv bid for 1 day; type: functional
[27] = biological target: Prostaglandin G/H synthase 1 (Homo sapiens) (UniProt P23219); test: Inhibition of COX1 at 100 uM
Prostaglandin G/H synthase 1 (Homo sapiens), sequence (P23219 whole entry): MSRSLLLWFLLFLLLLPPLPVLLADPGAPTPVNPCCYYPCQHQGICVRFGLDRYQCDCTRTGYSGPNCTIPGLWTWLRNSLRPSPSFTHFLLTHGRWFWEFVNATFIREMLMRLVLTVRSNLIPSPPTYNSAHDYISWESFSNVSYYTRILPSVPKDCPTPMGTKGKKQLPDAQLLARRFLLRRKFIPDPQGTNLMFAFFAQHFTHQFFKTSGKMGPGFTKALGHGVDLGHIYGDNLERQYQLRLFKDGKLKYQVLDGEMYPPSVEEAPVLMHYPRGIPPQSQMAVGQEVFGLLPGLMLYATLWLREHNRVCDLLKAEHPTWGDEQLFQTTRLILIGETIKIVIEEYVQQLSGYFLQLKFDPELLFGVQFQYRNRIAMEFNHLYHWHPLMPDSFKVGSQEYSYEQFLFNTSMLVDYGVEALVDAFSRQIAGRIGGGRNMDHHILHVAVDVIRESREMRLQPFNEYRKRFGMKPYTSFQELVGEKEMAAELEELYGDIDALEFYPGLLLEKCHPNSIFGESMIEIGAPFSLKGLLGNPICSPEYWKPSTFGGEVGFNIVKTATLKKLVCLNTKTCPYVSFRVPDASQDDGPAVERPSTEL

For O=C(O)c1ccc(CCCc2c(CCNS(=O)(=O)c3c(F)cccc3C(F)(F)F)n(C(c3ccccc3)c3ccccc3)c3ccc(Cl)cc23)cc1, which Activity [1] is on record?
The Activity was 379%.

What about the bioavailability [2] of the same molecule?
The bioavailability was 16%.

What about the ED50 [3] of the same molecule?
Its ED50 is under 10 mg/kg.

What about the Activity [4] of the same molecule?
The Activity was 29%.

And the IC50 [5]?
The IC50 was 100 nM.

And the IC50 [6]?
The IC50 was 110 nM.

And the clearance [7]?
The clearance was 14 mL/min/kg.

And the Activity [8]?
The Activity was 44%.

What about the IC50 [9] of the same molecule?
The IC50 was 120 nM.

And the Selectivity ratio [10]?
Its Selectivity ratio is over 1000.

What about the Activity [11] of the same molecule?
Its Activity is 34%.

And the bioavailability [12]?
Its bioavailability is 13%.

What about the IC50 [13] of the same molecule?
Its IC50 is 60 nM.

And the inhibition [14]?
The inhibition was 9.9%.

What about the IC50 [15] of the same molecule?
Its IC50 is 65 nM.

What about the Activity [16] of the same molecule?
Its Activity is 16%.

What about the IC50 [17] of the same molecule?
The IC50 was 82 nM.

And the Selectivity ratio [18]?
Its Selectivity ratio is over 1000.

And the Activity [19]?
Its Activity is 68%.

And the Kd [20]?
Its Kd is 80 nM.

And the clearance [21]?
Its clearance is 1.4 mL/min/kg.

What about the bioavailability [22] of the same molecule?
Its bioavailability is 5%.

What about the bioavailability [23] of the same molecule?
The bioavailability was 13%.

What about the Activity [24] of the same molecule?
Its Activity is 431%.

What about the Activity [25] of the same molecule?
Its Activity is 29%.

What about the Activity [26] of the same molecule?
The Activity was 346%.

What about the inhibition [27] of the same molecule?
Its inhibition is 45%.
